Results from ChEMBL document CHEMBL1131626 (J Med Chem, 1998).
One block for each compound: values may come before it.

How the values were obtained:
[1] = molecular target: T1, Progesterone receptor (Mus musculus) (UniProt Q00175); test: Effect on pregnancy in mice as percent pregnant at 1 mg/mouse dose with simultaneous 0.5 mg RU-486 dose; type: functional
T1 sequence (whole entry): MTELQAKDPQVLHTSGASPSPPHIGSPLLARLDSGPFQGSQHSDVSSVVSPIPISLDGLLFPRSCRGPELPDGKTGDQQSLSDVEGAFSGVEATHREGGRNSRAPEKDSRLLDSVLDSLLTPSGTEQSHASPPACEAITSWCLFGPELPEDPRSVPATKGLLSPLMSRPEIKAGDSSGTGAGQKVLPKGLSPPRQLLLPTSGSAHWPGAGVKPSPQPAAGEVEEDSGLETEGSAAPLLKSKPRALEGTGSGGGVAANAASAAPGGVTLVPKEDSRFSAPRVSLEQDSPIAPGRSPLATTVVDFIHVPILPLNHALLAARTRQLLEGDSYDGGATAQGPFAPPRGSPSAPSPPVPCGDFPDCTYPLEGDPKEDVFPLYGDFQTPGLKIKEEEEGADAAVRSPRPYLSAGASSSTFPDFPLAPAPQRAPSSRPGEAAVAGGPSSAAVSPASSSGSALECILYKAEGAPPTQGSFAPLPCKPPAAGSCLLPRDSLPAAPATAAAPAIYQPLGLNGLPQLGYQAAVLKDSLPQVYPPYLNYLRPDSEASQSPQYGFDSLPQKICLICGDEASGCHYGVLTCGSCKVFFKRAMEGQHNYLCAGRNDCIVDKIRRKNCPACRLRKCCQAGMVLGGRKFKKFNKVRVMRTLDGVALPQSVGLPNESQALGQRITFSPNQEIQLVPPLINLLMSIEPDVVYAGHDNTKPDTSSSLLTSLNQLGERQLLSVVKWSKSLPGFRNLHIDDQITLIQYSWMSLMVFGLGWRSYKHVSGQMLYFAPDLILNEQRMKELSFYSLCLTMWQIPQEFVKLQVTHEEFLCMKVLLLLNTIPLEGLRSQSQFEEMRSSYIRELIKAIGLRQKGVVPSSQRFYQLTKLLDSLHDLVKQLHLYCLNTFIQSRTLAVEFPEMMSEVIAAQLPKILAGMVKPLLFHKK
Method in brief: (§1)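 Mature virgin ICR mice, 10-12 weeks old, mated overnight; vaginal plug marks day 1. Oral RU486 0.5 mg (~15 mg/kg), alone or with test compound (mg/mouse), on days 2-4. Compounds in ethanol diluted with corn oil, 0.1 mL. Oil controls. Necropsy on day 8 to count corpora lutea and implantation sites and to score pregnancy. Student t-test.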

[2] = molecular target: T1, Progesterone receptor (Mus musculus); test: Effect on pregnancy in mice as number pregnant/mated at 1 mg/mouse dose with simultaneous 0.5 mg RU-486 dose; out of 11; type: functional; method in brief: as §1
[3] = molecular target: T1, Progesterone receptor (Mus musculus); test: Effect on pregnancy in mice as number pregnant/mated at 3 mg/mouse dose with simultaneous 0.5 mg RU-486 dose; out of 9; type: functional; method in brief: as §1
[4] = molecular target: T1, Progesterone receptor (Mus musculus); test: Effect on pregnancy in mice as implantation at 3 mg/mouse dose with simultaneous 0.5 mg RU-486 dose; type: functional; method in brief: as §1
[5] = molecular target: T1, Progesterone receptor (Mus musculus); test: Effect on pregnancy in mice as corpora lutea at 1 mg/mouse dose with simultaneous 0.5 mg RU-486 dose; type: functional, organism-based; method in brief: as §1
[6] = molecular target: T1, Progesterone receptor (Mus musculus); test: Effect on pregnancy in mice as corpora lutea at 3 mg/mouse dose with simultaneous 0.5 mg RU-486 dose; type: functional, organism-based; method in brief: as §1
[7] = molecular target: T1, Progesterone receptor (Mus musculus); test: Effect on pregnancy in mice as implantation at 1 mg/mouse dose with simultaneous 0.5 mg RU-486 dose; type: functional; method in brief: as §1
[8] = molecular target: T1, Progesterone receptor (Mus musculus); test: Effect on pregnancy in mice as percent pregnant at 3 mg/mouse dose with simultaneous 0.5 mg RU-486 dose; type: functional; method in brief: as §1
[9] = molecular target: T1, Progesterone receptor (Mus musculus); test: Effect on pregnancy in mice as percent pregnant at 0.5 mg/mouse dose with simultaneous 0.5 mg RU-486 dose; type: functional; method in brief: as §1
[10] = molecular target: T1, Progesterone receptor (Mus musculus); test: Effect on pregnancy in mice as implantation at 0.5 mg/mouse dose with simultaneous 0.5 mg RU-486 dose; type: functional; method in brief: as §1
[11] = molecular target: T1, Progesterone receptor (Mus musculus); test: Effect on pregnancy in mice as number pregnant/mated at 0.5 mg/mouse dose with simultaneous 0.5 mg RU-486 dose; out of 16; type: functional; method in brief: as §1
[12] = molecular target: T1, Progesterone receptor (Mus musculus); test: Effect on pregnancy in mice as corpora lutea at 0.5 mg/mouse dose with simultaneous 0.5 mg RU-486 dose; type: functional, organism-based; method in brief: as §1
[13] = molecular target: T1, Progesterone receptor (Mus musculus); test: Effect on pregnancy in mice as number pregnant/mated at 10 mg/mouse dose with simultaneous 0.5 mg RU-486 dose; out of 10; type: functional; method in brief: as §1
[14] = molecular target: T1, Progesterone receptor (Mus musculus); test: Effect on pregnancy in mice as percent pregnant at 10 mg/mouse dose with simultaneous 0.5 mg RU-486 dose; type: functional; method in brief: as §1
[15] = molecular target: T1, Progesterone receptor (Mus musculus); test: Effect on pregnancy in mice as corpora lutea at 10 mg/mouse dose with simultaneous 0.5 mg RU-486 dose; type: functional, organism-based; method in brief: as §1
[16] = molecular target: T1, Progesterone receptor (Mus musculus); test: Effect on pregnancy in mice as corpora lutea at 30 mg/mouse dose with simultaneous 0.5 mg RU-486 dose; type: functional, organism-based; method in brief: as §1
[17] = molecular target: T1, Progesterone receptor (Mus musculus); test: Effect on pregnancy in mice as implantation at 10 mg/mouse dose with simultaneous 0.5 mg RU-486 dose; type: functional; method in brief: as §1
[18] = molecular target: T1, Progesterone receptor (Mus musculus); test: Effect on pregnancy in mice as number pregnant/mated at 3 mg/mouse dose with simultaneous 0.5 mg RU-486 dose; out of 12; type: functional; method in brief: as §1
[19] = molecular target: T1, Progesterone receptor (Mus musculus); test: Effect on pregnancy in mice as number pregnant/mated at 1 mg/mouse dose with simultaneous 0.5 mg RU-486 dose; out of 10; type: functional; method in brief: as §1
[20] = molecular target: T1, Progesterone receptor (Mus musculus); test: Effect on pregnancy in mice as implantation at 30 mg/mouse dose with simultaneous 0.5 mg RU-486 dose; type: functional; method in brief: as §1
[21] = molecular target: T1, Progesterone receptor (Mus musculus); test: Effect on pregnancy in mice as number pregnant/mated at 30 mg/mouse dose with simultaneous 0.5 mg RU-486 dose; out of 10; type: functional; method in brief: as §1
[22] = molecular target: T1, Progesterone receptor (Mus musculus); test: Effect on pregnancy in mice as percent pregnant at 30 mg/mouse dose with simultaneous 0.5 mg RU-486 dose; type: functional; method in brief: as §1

Pregnant [1]: 91%
No. pregnant/mated [2]: 10
No. pregnant/mated [3]: 9
Implants [4]: 13.7
Corpora lutea [5]: 14.1
Corpora lutea [6]: 14.1
Implants [7]: 12
Pregnant [8]: 100%
SMILES: CC#C[C@]1(O)CC[C@H]2[C@@H]3CCC4=CC(=O)CCC4=C3[C@@H](c3ccc(N(C)C)cc3)C[C@@]21C.CC1=CC(C)(C)Nc2ccc3c(c21)C(c1cccc(Cl)c1)Oc1ccc(F)cc1-3

Pregnant [9]: 18.8%
Implants [10]: 3.3
No. pregnant/mated [11]: 3
Corpora lutea [12]: 13.4
SMILES: CC#C[C@]1(O)CC[C@H]2[C@@H]3CCC4=CC(=O)CCC4=C3[C@@H](c3ccc(N(C)C)cc3)C[C@@]21C

No. pregnant/mated [13]: 1
Pregnant [1]: 10%
Pregnant [14]: 10%
Corpora lutea [15]: 12.3
Corpora lutea [16]: 10.7
Implants [17]: 1.4
No. pregnant/mated [18]: 2
No. pregnant/mated [19]: 1
Implants [20]: 6.7
Implants [4]: 2.6
No. pregnant/mated [21]: 5
Corpora lutea [5]: 11.7
Corpora lutea [6]: 13.6
Implants [7]: 1.2
Pregnant [8]: 16.7%
Pregnant [22]: 50%
SMILES: CC#C[C@]1(O)CC[C@H]2[C@@H]3CCC4=CC(=O)CCC4=C3[C@@H](c3ccc(N(C)C)cc3)C[C@@]21C.CC(=O)O[C@]1(C(C)=O)CC[C@H]2[C@@H]3C[C@H](C)C4=CC(=O)CC[C@]4(C)[C@H]3CC[C@@]21C
